ChEMBL document CHEMBL5357038, “Highly efficient, catalyst-free, one-pot sequential four-component synthesis of novel spiroindolinone-pyrazole scaffolds as anti-Alzheimer agents: in silico study and biological screening” (RSC Med Chem, 2024)
Active and inactive are the calls of the source. The rule behind the calls is not given here.

What was measured:
Acetylcholinesterase [1] = target: T1, Acetylcholinesterase (Homo sapiens, UniProt P22303); experiment: Inhibition of AChE (unknown origin) at 50 uM by Ellman's method relative to control
T1 sequence (P22303 whole entry): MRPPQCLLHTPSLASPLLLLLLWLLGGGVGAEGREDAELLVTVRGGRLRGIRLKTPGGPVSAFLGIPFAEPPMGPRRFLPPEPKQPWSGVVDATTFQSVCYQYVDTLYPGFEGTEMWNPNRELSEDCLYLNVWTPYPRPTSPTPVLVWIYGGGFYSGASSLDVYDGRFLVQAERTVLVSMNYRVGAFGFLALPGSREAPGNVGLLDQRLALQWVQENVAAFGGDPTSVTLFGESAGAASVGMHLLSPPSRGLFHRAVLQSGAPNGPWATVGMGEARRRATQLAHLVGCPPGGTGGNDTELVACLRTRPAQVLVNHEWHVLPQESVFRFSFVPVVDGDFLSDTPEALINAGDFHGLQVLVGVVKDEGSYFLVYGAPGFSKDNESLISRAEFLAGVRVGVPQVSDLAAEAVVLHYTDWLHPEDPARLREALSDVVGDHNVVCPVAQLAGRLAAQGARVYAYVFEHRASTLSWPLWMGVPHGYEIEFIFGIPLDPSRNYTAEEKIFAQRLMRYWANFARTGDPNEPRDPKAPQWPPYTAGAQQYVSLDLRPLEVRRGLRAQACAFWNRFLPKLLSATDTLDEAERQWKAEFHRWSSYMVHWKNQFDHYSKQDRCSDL

Cholinesterase [2] = target: T2, Cholinesterase (Homo sapiens, UniProt P06276); experiment: Inhibition of BuChE (unknown origin) at 50 uM by Ellman's method relative to control
T2 sequence (P06276 whole entry): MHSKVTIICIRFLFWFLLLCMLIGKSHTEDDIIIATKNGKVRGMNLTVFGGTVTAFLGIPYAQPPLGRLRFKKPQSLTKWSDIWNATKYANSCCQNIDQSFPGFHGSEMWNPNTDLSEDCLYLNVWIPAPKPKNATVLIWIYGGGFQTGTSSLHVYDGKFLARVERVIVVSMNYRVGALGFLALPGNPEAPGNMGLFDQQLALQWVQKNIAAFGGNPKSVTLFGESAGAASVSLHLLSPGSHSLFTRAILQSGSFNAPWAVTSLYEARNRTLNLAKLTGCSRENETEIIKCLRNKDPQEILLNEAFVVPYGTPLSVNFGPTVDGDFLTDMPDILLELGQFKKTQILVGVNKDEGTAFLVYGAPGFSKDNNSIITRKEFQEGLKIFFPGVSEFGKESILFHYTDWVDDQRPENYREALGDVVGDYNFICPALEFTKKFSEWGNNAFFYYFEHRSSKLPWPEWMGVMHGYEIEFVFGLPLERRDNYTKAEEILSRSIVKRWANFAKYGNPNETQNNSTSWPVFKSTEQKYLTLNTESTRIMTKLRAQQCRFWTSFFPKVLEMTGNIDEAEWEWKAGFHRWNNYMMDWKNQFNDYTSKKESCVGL

Cholinesterase [3] = target: T2, Cholinesterase; experiment: Inhibition of BuChE (unknown origin) by Ellman's method
Acetylcholinesterase [4] = target: T1, Acetylcholinesterase; experiment: Inhibition of AChE (unknown origin)
Cholinesterase [5] = target: T2, Cholinesterase; experiment: Inhibition of BuChE (unknown origin)
[6] = Cytotoxicity against human MC65 cells assessed as reduction in cell viability; type: functional
Acetylcholinesterase [7] = target: T1, Acetylcholinesterase; experiment: Inhibition of AChE (unknown origin) assessed as inhibition constant
How it was run: (§1)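 AChE kinetics run with acetylthiocholine substrate at 0.1–1 mM, with no inhibitor and with several inhibitor concentrations. Lineweaver–Burk double-reciprocal plots (1/V vs 1/[S]) across the inhibitor concentrations assigned the inhibition type and gave Km. Ki was estimated from a secondary plot of the slopes against inhibitor concentration.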

[8] = Selectivity index, ratio of Ki for inhibition of AChE (unknown origin) to Ki for inhibition of BuChE (unknown origin)
Acetylcholinesterase [9] = target: T1, Acetylcholinesterase; experiment: Inhibition of AChE (unknown origin) by Ellman's method
SH-SY5Y [10] = experiment: Cytotoxicity against human SH-SY5Y cells assessed as reduction in cell viability at 5 uM by MTT assay; type: functional, cell-based
How it was run: (§2)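 SH-SY5Y cells were grown in DMEM/F12 with 15% FBS, penicillin (100 units per ml) and streptomycin (100 μg ml−1) at 37 °C in humidified 5% CO2/95% air. After treatment, MTT was added at 0.5 mg ml−1 final for a further 2 h. Formazan was dissolved in DMSO and read at 540 nm. Untreated control cells were set as 100% viability.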

Acetylcholinesterase [11] = target: T1, Acetylcholinesterase; experiment: Mixed type inhibition of AChE (unknown origin) assessed as change in Vmax by Lineweaver-burk plot analysis; conditions: dose 2-12 µM; how it was run: as §1
SH-SY5Y [12] = experiment: Cytotoxicity against human SH-SY5Y cells assessed as reduction in cell viability at 50 uM by MTT assay; type: functional; how it was run: as §2
Acetylcholinesterase [13] = target: T1, Acetylcholinesterase; experiment: Mixed type inhibition of AChE (unknown origin) assessed as increase in Km at 2 to 12 uM by Lineweaver-burk plot analysis; conditions: dose 2-12 µM; how it was run: as §1
Acetylcholinesterase [14] = target: T1, Acetylcholinesterase; experiment: Mixed type inhibition of AChE (unknown origin) assessed as inhibition constant by Lineweaver-burk plot analysis; how it was run: as §1
Acetylcholinesterase [15] = target: T1, Acetylcholinesterase; experiment: Inhibition of AChE (unknown origin) using acetylthiocholine as substrate incubated for 15 mins by DTNB reagent based Ellman's method
Cholinesterase [16] = target: T2, Cholinesterase; experiment: Inhibition of BuChE (unknown origin) incubated for 15 mins by DTNB reagent based Ellman's method

## Cc1ccc(NC2=C([N+](=O)[O-])C3(NN2)C(=O)Nc2ccccc23)cc1 (centres undefined)
Acetylcholinesterase [1]
  inhibition: 30.5%
Cholinesterase [2]
  inhibition: 56.5%
Cholinesterase [3]
  IC50: 25.1 µM

## O=C(Nc1cccc(-c2cc(-c3ccc(Cl)cc3)n[nH]2)c1)c1ccccc1
Acetylcholinesterase [4]
  IC50: 1.94 µM
Cholinesterase [5]
  IC50: 1.17 µM
[6]
  Activity: 90%

## Cc1ccccc1NC1=C([N+](=O)[O-])C2(NN1)C(=O)Nc1ccccc12 (centres undefined)
Acetylcholinesterase [1]
  inhibition: 35.4%
Cholinesterase [2]
  inhibition: 60.1%
Cholinesterase [3]
  IC50: 20 µM

## O=C1Nc2ccccc2C12NNC(Nc1ccc(Cl)cc1)=C2[N+](=O)[O-] (centres undefined)
Acetylcholinesterase [1]
  inhibition: 13.9%
Cholinesterase [2]
  inhibition: 14.9%

## COc1ccc(NC2=C([N+](=O)[O-])C3(NN2)C(=O)Nc2ccc(OC)cc23)cc1 (centres undefined)
Acetylcholinesterase [1]
  inhibition: 29.7%
Cholinesterase [2]
  inhibition: inactive

## O=C1Nc2c(C(F)(F)F)cccc2C12NNC(Nc1cccc(Cl)c1)=C2[N+](=O)[O-] (centres undefined)
Acetylcholinesterase [1]
  inhibition: 20.6%
Cholinesterase [2]
  inhibition: 18.8%

## Cc1ccc(NC2=C([N+](=O)[O-])C3(NN2)C(=O)Nc2ccccc23)cc1C (centres undefined)
Acetylcholinesterase [1]
  inhibition: 29.4%
Cholinesterase [2]
  inhibition: 31.1%

## COc1ccc(NC2=C([N+](=O)[O-])C3(NN2)C(=O)Nc2ccccc23)cc1 (centres undefined)
Acetylcholinesterase [1]
  inhibition: 47.8%
Cholinesterase [2]
  inhibition: 53.4%
Cholinesterase [3]
  IC50: 34.7 µM

## Cc1cc(-c2cc3cc([N+](=O)[O-])ccc3oc2=O)n[nH]1
Acetylcholinesterase [4]
  IC50: 16.3 µM

## Cc1cc(Cl)cc2c1N(C)C(=O)/C2=N\NC(=S)Nc1cccc(S(N)(=O)=O)c1
Acetylcholinesterase [7]
  Ki: 0.52 µM
[8]
  Ratio Ki: 37.7

## O=C1Nc2ccccc2C12NNC(Nc1ccc(O)cc1)=C2[N+](=O)[O-] (centres undefined)
Acetylcholinesterase [1]
  inhibition: 41%
Cholinesterase [2]
  inhibition: 12.9%

## COc1ccc2c(c1)C1(NNC(Nc3ccc(C)c(C)c3)=C1[N+](=O)[O-])C(=O)N2 (centres undefined)
Acetylcholinesterase [1]
  inhibition: inactive
Cholinesterase [2]
  inhibition: 52.3%
Cholinesterase [3]
  IC50: 47.3 µM

## O=C1Nc2ccc([N+](=O)[O-])cc2C12NNC(Nc1ccc(Cl)cc1)=C2[N+](=O)[O-] (centres undefined)
Acetylcholinesterase [1]
  inhibition: 65.9%
Acetylcholinesterase [9]
  IC50: 37.1 µM
Cholinesterase [2]
  inhibition: 21.8%

## O=C1Nc2ccccc2C12NNC(Nc1cccc(Cl)c1)=C2[N+](=O)[O-] (centres undefined)
Acetylcholinesterase [1]
  inhibition: 75.5%
Acetylcholinesterase [9]
  IC50: 6.02 µM
SH-SY5Y [10]
  Activity: inactive
Acetylcholinesterase [11]
  inhibition: Dose-Dependent Effect
SH-SY5Y [12]
  Activity: 64.81%
Cholinesterase [2]
  inhibition: 13.9%
Acetylcholinesterase [13]
  inhibition: Active
Acetylcholinesterase [14]
  Ki: 5.59 µM

## Cc1ccccc1NC1=C([N+](=O)[O-])C2(NN1)C(=O)Nc1ccc([N+](=O)[O-])cc12 (centres undefined)
Acetylcholinesterase [1]
  inhibition: 71.6%
Acetylcholinesterase [9]
  IC50: 15.5 µM
Cholinesterase [2]
  inhibition: 38.9%

## NS(=O)(=O)c1cccc(NC(=S)N/N=C2\C(=O)N(Cc3ccccc3)c3ccc([N+](=O)[O-])cc32)c1
Acetylcholinesterase [7]
  Ki: 0.22 µM

## Cc1ccccc1NC1=C([N+](=O)[O-])C2(NN1)C(=O)Nc1ccc(Cl)cc12 (centres undefined)
Acetylcholinesterase [1]
  inhibition: 21.9%
Cholinesterase [2]
  inhibition: 73.8%
Cholinesterase [3]
  IC50: 9.13 µM

## COc1ccc(OC)c(NC2=C([N+](=O)[O-])C3(NN2)C(=O)Nc2ccc([N+](=O)[O-])cc23)c1 (centres undefined)
Acetylcholinesterase [1]
  inhibition: 55.1%
Acetylcholinesterase [9]
  IC50: 42.6 µM
Cholinesterase [2]
  inhibition: 25.1%

## CCOP(=O)(OCC)C(NCc1cccs1)c1cn(-c2ccccc2)nc1-c1ccc(Cl)cc1 (centres undefined)
Acetylcholinesterase [15]
  IC50: 0.017 µM
Cholinesterase [16]
  IC50: 6.33 µM

## Cc1ccccc1NC1=C([N+](=O)[O-])C2(NN1)C(=O)Nc1c(C(F)(F)F)cccc12 (centres undefined)
Acetylcholinesterase [1]
  inhibition: 63.1%
Acetylcholinesterase [9]
  IC50: 17 µM
Cholinesterase [2]
  inhibition: 37.5%

## Cc1ccccc1NC1=C([N+](=O)[O-])C2(NN1)C(=O)Nc1ccc(Br)cc12 (centres undefined)
Acetylcholinesterase [1]
  inhibition: 51.8%
Acetylcholinesterase [9]
  IC50: 41.7 µM
Cholinesterase [2]
  inhibition: 34%

## O=C1Nc2c(C(F)(F)F)cccc2C12NNC(Nc1cccc3ccccc13)=C2[N+](=O)[O-] (centres undefined)
Acetylcholinesterase [1]
  inhibition: 39.1%
Cholinesterase [2]
  inhibition: inactive
